From ChEMBL document CHEMBL4411336, “2-Aminothiazole Derivatives as Selective Allosteric Modulators of the Protein Kinase CK2. 2. Structure-Based Optimization and Investigation of Effects Specific to the Allosteric Mode of Action” (J Med Chem, 2019)
Each block holds one compound with its values, some of them ahead of it. Calls of active or inactive are those of the source. The rule behind the calls is not given here.

Tests used:
786-0 [1] = assay: Growth inhibition of human 786-0 cells at 25 uM after 24 hrs by MTT assay relative to control; format: functional; conditions: 786-0, 24 h, read-out: GI
[2] = molecular target: T1, Casein kinase II subunit alpha (Homo sapiens, UniProt P68400); assay: Inhibition of recombinant human GST-tagged CK2alpha in presence of ATP by radiometric kinase assay
Target sequence in this assay (P68400 whole entry): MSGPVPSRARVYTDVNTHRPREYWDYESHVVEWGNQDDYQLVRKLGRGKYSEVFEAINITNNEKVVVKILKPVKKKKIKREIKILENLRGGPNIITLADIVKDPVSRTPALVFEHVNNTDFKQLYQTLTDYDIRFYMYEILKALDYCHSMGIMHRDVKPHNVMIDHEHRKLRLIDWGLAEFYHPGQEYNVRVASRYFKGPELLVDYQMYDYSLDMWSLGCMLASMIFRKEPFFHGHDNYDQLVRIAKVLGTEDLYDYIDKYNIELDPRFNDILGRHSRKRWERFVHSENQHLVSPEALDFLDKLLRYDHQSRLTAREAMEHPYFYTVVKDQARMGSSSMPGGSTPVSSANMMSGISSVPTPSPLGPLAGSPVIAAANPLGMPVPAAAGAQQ

786-0 [3] = assay: Growth inhibition of human 786-0 cells after 24 hrs by MTT assay; format: functional; conditions: 786-0, 24 h
Method in brief: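 786-O grown in RPMI 1640 with 10% FCS, pen/strep, 37 °C, 5% CO2; assays in medium with 0.1% or 0.5% serum. Cells seeded at 1 × 10^4/well, next day given fresh medium with inhibitor at various concentrations, DMSO (0.25%) control, 24 h. MTT 2 h at 37 °C, SDS/HCl solubilization 4 h, absorbance 570 nm. GI50 by linear interpolation on log[c] scale; at least two independent experiments.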

[4] = molecular target: T1, Casein kinase II subunit alpha; conditions: HeLa, 40 uM
Target sequence in this assay (P68400 whole entry, looked up): as the sequence (P68400 whole entry) above

[5] = molecular target: Activin receptor type-1 (Homo sapiens) (UniProt Q04771); assay: Inhibition of recombinant human catalytic GST-tagged ACVR1 expressed in baculovirus expression system assessed as reduction in enzyme activity at 5 uM in presence of ATP relative to control
[6] = molecular target: Casein kinase I isoform gamma-1 (Homo sapiens) (UniProt Q9HCP0); assay: Inhibition of recombinant full length human GST-tagged CK1gamma1 expressed in baculovirus expression system assessed as reduction in enzyme activity at 5 uM in presence of ATP relative to control
Chain of Casein kinase I isoform gamma-1 (Homo sapiens) (Q9HCP0 whole entry, looked up, canonical isoform): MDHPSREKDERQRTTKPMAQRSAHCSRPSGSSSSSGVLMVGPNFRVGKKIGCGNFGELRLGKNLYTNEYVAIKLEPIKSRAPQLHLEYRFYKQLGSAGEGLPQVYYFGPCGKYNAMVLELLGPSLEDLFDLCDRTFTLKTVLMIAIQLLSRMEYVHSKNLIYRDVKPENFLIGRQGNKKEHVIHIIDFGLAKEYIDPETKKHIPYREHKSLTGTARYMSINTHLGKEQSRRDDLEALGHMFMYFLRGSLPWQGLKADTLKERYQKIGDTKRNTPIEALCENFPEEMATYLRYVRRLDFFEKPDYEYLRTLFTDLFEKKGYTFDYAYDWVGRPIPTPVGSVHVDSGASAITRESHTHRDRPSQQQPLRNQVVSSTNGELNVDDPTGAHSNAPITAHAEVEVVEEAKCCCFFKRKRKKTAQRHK

[7] = molecular target: Glycogen synthase kinase-3 beta (Homo sapiens) (UniProt P49841); assay: Inhibition of recombinant full length human His-tagged GSK3beta expressed in baculovirus expression system assessed as reduction in enzyme activity at 5 uM in presence of ATP relative to control
Homo sapiens = species: Homo sapiens; assay: Inhibition of human PI3K assessed as reduction in enzyme activity at 5 uM in presence of ATP relative to control
[8] = molecular target: Serine/threonine-protein kinase pim-1 (Homo sapiens) (UniProt P11309); assay: Inhibition of recombinant full length human His-tagged PIM1 expressed in baculovirus expression system assessed as reduction in enzyme activity at 5 uM in presence of ATP relative to control
Chain of Serine/threonine-protein kinase pim-1 (Homo sapiens) (P11309 whole entry, looked up): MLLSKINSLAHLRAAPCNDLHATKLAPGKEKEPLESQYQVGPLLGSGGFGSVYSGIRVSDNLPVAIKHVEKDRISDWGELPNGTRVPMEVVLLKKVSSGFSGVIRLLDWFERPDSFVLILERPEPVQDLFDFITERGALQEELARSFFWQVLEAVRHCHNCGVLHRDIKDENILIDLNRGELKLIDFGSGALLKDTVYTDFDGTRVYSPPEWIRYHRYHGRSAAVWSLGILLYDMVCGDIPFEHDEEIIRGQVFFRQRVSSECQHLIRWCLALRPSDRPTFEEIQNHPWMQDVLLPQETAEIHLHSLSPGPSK

[9] = molecular target: Aurora kinase B (Homo sapiens) (UniProt Q96GD4); assay: Inhibition of recombinant full length human His-tagged AURKB expressed in baculovirus expression system assessed as reduction in enzyme activity at 5 uM in presence of ATP relative to control
Chain of Aurora kinase B (Homo sapiens) (Q96GD4 whole entry): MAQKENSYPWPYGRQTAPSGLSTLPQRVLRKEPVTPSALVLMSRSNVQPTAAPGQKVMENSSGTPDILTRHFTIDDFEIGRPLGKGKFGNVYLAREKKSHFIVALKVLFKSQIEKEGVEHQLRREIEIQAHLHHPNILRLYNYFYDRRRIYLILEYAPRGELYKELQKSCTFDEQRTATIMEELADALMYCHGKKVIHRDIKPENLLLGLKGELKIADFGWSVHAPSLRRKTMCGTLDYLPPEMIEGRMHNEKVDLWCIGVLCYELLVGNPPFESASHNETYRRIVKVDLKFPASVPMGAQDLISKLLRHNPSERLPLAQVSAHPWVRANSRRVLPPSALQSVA

[10] = molecular target: Receptor tyrosine-protein kinase erbB-2 (Homo sapiens) (UniProt P04626); assay: Inhibition of human His-tagged ERBB2 expressed in baculovirus expression system assessed as reduction in enzyme activity at 5 uM in presence of ATP relative to control; design: scale not given: the % may be the effect or the level left
[11] = molecular target: Dual specificity protein kinase CLK4 (Homo sapiens) (UniProt Q9HAZ1); assay: Inhibition of recombinant full length human GST-tagged CLK4 expressed in baculovirus expression system assessed as reduction in enzyme activity at 5 uM in presence of ATP relative to control
[12] = Growth inhibition of human RPTEC cells after 24 hrs by MTT assay; format: cell-based
[13] = Growth inhibition of human MCF10A cells after 24 hrs by MTT assay; format: cell-based, MCF-10A
NCI-H1299 = assay: Growth inhibition of human H1299 cells after 24 hrs by MTT assay; format: functional; conditions: NCI-H1299, 24 h
PC-3 = assay: Growth inhibition of human PC3 cells after 24 hrs by MTT assay; format: functional; conditions: PC-3, 24 h
DU-145 = assay: Growth inhibition of human DU145 cells after 24 hrs by MTT assay; format: functional; conditions: DU-145, 24 h
U138-MG = assay: Growth inhibition of human U138MG cells after 24 hrs by MTT assay; format: functional
[14] = molecular target: Serine/threonine-protein kinase pim-1 (Homo sapiens) (UniProt P11309); assay: Inhibition of human PIM1 assessed as reduction in enzyme activity at 5 uM in presence of ATP relative to control; design: scale not given: the % may be the effect or the level left
[15] = molecular target: Epidermal growth factor receptor (Homo sapiens) (UniProt P00533); assay: Inhibition of human EGFR assessed as reduction in enzyme activity at 5 uM in presence of ATP relative to control; design: scale not given: the % may be the effect or the level left
Chain of Epidermal growth factor receptor (Homo sapiens) (P00533 whole entry): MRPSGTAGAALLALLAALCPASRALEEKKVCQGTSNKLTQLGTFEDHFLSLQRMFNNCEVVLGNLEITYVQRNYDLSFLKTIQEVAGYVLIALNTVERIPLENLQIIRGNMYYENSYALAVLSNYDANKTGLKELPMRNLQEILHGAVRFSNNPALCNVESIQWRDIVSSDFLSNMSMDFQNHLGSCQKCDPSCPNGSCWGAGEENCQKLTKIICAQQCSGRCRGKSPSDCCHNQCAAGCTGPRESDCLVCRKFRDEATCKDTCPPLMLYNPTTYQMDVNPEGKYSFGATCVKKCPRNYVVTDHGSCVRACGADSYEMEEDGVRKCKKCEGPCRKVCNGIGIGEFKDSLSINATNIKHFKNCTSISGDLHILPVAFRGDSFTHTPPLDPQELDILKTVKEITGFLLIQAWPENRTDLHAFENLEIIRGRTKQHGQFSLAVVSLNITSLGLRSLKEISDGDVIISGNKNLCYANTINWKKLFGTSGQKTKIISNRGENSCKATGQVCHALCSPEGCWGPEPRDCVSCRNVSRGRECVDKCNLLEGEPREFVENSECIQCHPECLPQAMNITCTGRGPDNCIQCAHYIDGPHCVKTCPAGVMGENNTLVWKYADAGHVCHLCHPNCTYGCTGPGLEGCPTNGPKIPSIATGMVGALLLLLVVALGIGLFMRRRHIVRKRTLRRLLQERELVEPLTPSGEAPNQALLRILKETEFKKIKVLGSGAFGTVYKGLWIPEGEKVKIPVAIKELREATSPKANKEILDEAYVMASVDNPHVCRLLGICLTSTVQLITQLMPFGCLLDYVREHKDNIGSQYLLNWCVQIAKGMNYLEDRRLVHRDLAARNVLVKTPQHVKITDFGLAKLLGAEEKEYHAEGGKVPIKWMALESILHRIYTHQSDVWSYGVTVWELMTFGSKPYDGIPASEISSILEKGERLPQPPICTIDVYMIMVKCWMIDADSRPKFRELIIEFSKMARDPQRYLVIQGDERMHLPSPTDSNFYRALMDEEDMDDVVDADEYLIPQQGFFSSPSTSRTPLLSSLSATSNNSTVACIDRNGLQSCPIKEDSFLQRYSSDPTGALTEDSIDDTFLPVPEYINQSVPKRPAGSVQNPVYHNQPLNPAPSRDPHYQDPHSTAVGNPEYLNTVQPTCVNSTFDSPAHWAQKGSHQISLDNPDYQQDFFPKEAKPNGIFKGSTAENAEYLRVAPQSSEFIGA

[16] = molecular target: Dual specificity protein kinase CLK2 (Homo sapiens) (UniProt P49760); conditions: 5 uM
[17] = molecular target: Tyrosine-protein kinase ABL1 (Homo sapiens) (UniProt P00519); conditions: 5 uM
Chain of Tyrosine-protein kinase ABL1 (Homo sapiens) (P00519 whole entry): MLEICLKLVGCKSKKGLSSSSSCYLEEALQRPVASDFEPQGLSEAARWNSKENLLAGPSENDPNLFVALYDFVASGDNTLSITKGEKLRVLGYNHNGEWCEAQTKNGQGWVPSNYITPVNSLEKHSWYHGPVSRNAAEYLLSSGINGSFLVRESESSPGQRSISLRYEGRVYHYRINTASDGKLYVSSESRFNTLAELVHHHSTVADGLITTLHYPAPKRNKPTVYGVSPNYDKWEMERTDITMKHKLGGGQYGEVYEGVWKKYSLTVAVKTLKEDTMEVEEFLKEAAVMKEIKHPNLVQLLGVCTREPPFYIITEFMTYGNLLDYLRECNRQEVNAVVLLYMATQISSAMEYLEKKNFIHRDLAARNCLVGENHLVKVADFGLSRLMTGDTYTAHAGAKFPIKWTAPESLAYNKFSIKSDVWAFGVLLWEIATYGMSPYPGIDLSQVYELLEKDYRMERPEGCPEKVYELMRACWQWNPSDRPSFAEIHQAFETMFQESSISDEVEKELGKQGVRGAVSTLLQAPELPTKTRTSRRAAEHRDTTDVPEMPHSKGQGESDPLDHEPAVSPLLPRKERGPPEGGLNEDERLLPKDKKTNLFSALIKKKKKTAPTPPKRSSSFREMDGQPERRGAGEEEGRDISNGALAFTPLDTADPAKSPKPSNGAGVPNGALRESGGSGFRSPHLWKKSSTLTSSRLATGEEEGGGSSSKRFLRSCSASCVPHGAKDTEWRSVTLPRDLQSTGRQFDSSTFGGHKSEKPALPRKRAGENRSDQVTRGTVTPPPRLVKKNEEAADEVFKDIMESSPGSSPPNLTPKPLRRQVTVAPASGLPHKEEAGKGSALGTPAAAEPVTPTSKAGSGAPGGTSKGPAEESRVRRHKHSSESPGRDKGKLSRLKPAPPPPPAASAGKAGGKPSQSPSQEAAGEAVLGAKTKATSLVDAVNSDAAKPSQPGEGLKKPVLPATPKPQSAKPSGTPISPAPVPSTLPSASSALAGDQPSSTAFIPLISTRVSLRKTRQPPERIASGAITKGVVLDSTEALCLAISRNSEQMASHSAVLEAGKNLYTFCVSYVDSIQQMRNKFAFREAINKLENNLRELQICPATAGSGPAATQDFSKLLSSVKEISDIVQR

[18] = molecular target: Serine/threonine-protein kinase Chk2 (Homo sapiens) (UniProt O96017); conditions: 5 uM
Chain of Serine/threonine-protein kinase Chk2 (Homo sapiens) (O96017 whole entry): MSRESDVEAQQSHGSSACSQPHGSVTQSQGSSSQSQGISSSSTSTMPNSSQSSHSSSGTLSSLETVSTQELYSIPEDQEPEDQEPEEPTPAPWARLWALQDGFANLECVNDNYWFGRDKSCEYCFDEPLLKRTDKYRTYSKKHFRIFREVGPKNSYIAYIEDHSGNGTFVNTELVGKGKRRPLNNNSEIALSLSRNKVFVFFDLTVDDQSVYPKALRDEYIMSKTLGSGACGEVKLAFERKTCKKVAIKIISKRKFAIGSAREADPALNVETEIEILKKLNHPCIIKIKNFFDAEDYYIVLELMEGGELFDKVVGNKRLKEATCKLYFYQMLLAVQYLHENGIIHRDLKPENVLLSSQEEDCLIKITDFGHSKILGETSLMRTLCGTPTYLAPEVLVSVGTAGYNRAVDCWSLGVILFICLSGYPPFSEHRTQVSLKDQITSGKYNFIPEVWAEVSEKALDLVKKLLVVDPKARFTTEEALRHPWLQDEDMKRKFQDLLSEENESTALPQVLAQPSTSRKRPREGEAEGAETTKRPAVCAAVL

[19] = molecular target: Dual specificity protein kinase CLK1 (Homo sapiens) (UniProt P49759); conditions: 5 uM
Chain of Dual specificity protein kinase CLK1 (Homo sapiens) (P49759 whole entry, looked up): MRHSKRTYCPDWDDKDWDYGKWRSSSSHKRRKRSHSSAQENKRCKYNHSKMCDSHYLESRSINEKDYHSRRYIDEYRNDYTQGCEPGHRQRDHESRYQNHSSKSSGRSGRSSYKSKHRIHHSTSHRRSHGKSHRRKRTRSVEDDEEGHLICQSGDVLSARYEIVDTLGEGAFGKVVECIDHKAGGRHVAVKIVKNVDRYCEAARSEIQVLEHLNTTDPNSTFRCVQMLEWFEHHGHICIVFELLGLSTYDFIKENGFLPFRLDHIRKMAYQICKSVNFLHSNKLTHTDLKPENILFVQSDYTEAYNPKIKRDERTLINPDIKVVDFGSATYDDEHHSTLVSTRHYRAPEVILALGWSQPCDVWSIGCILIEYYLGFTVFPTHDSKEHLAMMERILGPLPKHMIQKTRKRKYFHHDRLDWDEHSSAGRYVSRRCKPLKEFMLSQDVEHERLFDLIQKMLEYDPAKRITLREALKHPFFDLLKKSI

[20] = molecular target: Cyclin-dependent kinase 1/cyclin B1 (Homo sapiens) (UniProt P06493+P14635); conditions: 5 uM
786-0 [21] = assay: cells; conditions: Homo sapiens, 786-0, 24 h
786-0 [22] = assay: cells; conditions: Homo sapiens, 786-0, 24 h; remark: listed apart in the source

Compound: CS(=O)(=O)NC(=O)c1ccc(Nc2nc(-c3ccc4ccccc4c3)cs2)cc1
inhibition of growth at 25 µM (786-0 [1]): 23%

IC50 [2]: 7 µM
Compound: O=C(O)c1ccc(Nc2nc(-c3ccc(O)cc3O)cs2)cc1

IC50 [2]: > 50 µM
Compound: c1ccc(Nc2nc(-c3ccc4ccccc4c3)cs2)cc1

IC50 [2]: > 50 µM
Compound: O=C(O)Cc1ccc(Nc2nc(-c3cccc([N+](=O)[O-])c3)cs2)cc1

Compound: CC(=O)OCOC(=O)c1ccc(Nc2nc(-c3ccsc3)cs2)cc1
inhibition of growth at 25 µM (786-0 [1]): 48%

Compound: Cc1ccc(S(=O)(=O)NC(=O)c2ccc(Nc3nc(-c4ccc5ccccc5c4)cs3)cc2)cc1
inhibition of growth at 25 µM (786-0 [1]): 87%

IC50 [2]: > 50 µM
Compound: CC(C)(C)c1csc(Nc2ccc(C(=O)O)cc2)n1

GI50 (786-0 [3]): 25 µM | inhibition [4]: Active
Compound: O=C(O)c1ccc(Nc2nc(-c3cccc(Br)c3)cs2)cc1

inhibition [5]: 0% | inhibition [6]: 32% | inhibition [7]: 41% | inhibition (Homo sapiens): 53% | inhibition [8]: 60% | inhibition [9]: 62% | Activity [10]: 70% | inhibition [11]: 23% | GI50 (786-0 [3]): 5 µM | GI50 (NCI-H1299): 9 µM | GI50 (PC-3): 7 µM | GI50 (DU-145): 20 µM | Activity [14]: 60% | Activity [15]: 21% | inhibition [16]: 20 to 30% | inhibition [17]: 20 to 30% | inhibition [18]: 20 to 30% | inhibition [19]: 20 to 30% | inhibition [20]: 20 to 30% | EC50 (786-0 [21]): 4.6 µM | EC50 (786-0 [22]): 4.9 µM
Compound: O=C(O)c1ccc(Nc2nc(-c3ccc4ccccc4c3)cs2)cc1O
inhibition of growth at 25 µM (786-0 [1]): 87% | GI50 at 24 h [12]: 27 µM | GI50 at 24 h [13]: 10 µM | GI50 (U138-MG): 13 µM

IC50 [2]: > 25 µM
Compound: O=[N+]([O-])c1cccc(-c2csc(Nc3ccccc3)n2)c1

IC50 [2]: > 25 µM
Compound: COC(=O)c1ccc(Nc2nc(-c3cccc([N+](=O)[O-])c3)cs2)cc1

Compound: CC(=O)OCOC(=O)c1ccc(Nc2nc(-c3cccc([N+](=O)[O-])c3)cs2)cc1
inhibition of growth at 25 µM (786-0 [1]): 42%

IC50 [2]: > 50 µM
Compound: N#Cc1ccc(Nc2nc(-c3ccc4ccccc4c3)cs2)cc1

Compound: CC(=O)OCOC(=O)c1ccc(Nc2nc(-c3ccc4ccccc4c3)cs2)cc1
inhibition of growth at 25 µM (786-0 [1]): 45%
